Screening results (PubChem)
Rad51 HR inh – blocks human Rad51 in homologous recombination; hRad51 DNA strand exchange, fluorescence dequenching; actives 0.085% (n = 200,000); inhibition, % at 10 µM; Q06609; AID 1385;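 active = inhibition above 40% at the single screening dose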
Target sequence (Q06609 whole entry, looked up): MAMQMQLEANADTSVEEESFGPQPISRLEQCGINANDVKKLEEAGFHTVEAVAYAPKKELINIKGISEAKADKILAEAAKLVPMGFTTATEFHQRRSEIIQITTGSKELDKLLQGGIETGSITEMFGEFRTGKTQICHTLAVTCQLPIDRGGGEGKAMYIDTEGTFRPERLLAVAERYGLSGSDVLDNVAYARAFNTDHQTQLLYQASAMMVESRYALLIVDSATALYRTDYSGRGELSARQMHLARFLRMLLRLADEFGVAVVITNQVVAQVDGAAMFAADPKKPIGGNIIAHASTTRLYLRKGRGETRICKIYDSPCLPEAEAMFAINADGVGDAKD
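Assay system: Human Rad51 nucleoprotein filaments preassembled on unlabelled ssDNA | Reagent: Donor/quencher-labelled 47-bp dsDNA substrate | Doses: One concentration, 10 µM final | Times: 37 °C 15-min filament assembly, 30-min compound preincubation, 15-min exchange | Technique: Fluorescein emission 520 nm, excitation 485 nm | Benchmarks: Plate control and blank wells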
SKKanGAS inh – blocks kanamycin growth of S. pyogenes SKKanGAS strain. inhibition, % at 7.5 µM. AID 1662. actives 1.3% (n = 300,000). BacTiter-Glo, 6 h;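 active = mean replicate score, as percent of positive control median, at least 50; inconclusive = mean below 50 but one replicate at or above 50; inactive = mean and every replicate below 50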;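 note: strain carries kanamycin resistance gene driven by streptokinase promoter and grows in 40 µg/ml kanamycin; loss of luminescence reflects streptokinase promoter inhibition or plain growth inhibition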
KCC2 mod – KCC2 (human) Cl- transport modulation; B-score of Tl+ flux slope (higher = more flux/activation; lower = inhibition) at 10 µM; KCC2 cells, thallium flux FluoZin-2 fluorescence; actives 2.2% (n = 190,000); AID 1456;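 active = thallium flux slope and its plate-corrected score both differing from the plate sample mean at a set confidence after two filtering rounds, in either direction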;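 note: slope of fluorescence scaled to starting intensity during 10 to 20 s after thallium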
Ins promoter up – MIN6 insulin promoter up-regulation. MIN6 insulin promoter-GFP reporter, high-content imaging; stronger effect = higher value. z-score at 5 µM. actives 0.3% (n = 190,000). AID 1625;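 active = z-score above 3 at 5 µM with at least 500 cells counted in the well; inconclusive = wells under 500 cells, flagged as cytotoxic or low count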
WT yeast gro inh – growth inhibition of WT yeast, mitochondrial fusion screen; mitochondrial fusion phenotypic screen, WT strain; actives 2.1% (n = 190,000); AID 1362; inhibition, % at 10 µM; in the data active = inhibition above about 58%; tested in S. cerevisiae
Autophagy mod – autophagy modulation, high-content screen; MEF GFP-LC3 puncta imaging; test concentration mostly 10 µM; calls only at 10 µM (by protocol); actives 0.98% (n = 190,000); AID 463193;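 active = percentage of spot-positive cells more than 3 SD above its plate mean, without a fluorescence outlier flag or 80% toxicity; inconclusive = no clear call, values can overlap the other calls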
Hits are given with their value. Rows were chosen to be rich in hits. Some 4.2% of all compounds tested hit in one or more screens of this group.

How did COc1ccc(OC)c(NC(=O)c2ccc3c(=O)n(CCc4ccccc4)c(=S)[nH]c3c2)c1 do in these assays?
Rad51 HR inh: inactive; SKKanGAS inh: inactive; KCC2 mod: inactive; Ins promoter up: inactive; WT yeast gro inh: inactive; Autophagy mod: active

Results for Cc1cccc(OCCSCc2nc3ccccc3[nH]2)c1 ?
Rad51 HR inh: inactive; SKKanGAS inh: inactive; KCC2 mod: inactive; Ins promoter up: inactive; WT yeast gro inh: inactive; Autophagy mod: inactive

Results for c1ccc(-n2c3ccccc3c3ccccc32)cc1 ?
Rad51 HR inh: inactive; SKKanGAS inh: 58.3; KCC2 mod: inactive; Ins promoter up: inactive

How did COc1cc(CNCCc2c[nH]c3ccccc23)ccc1OCc1ccc(F)cc1 do in these assays?
Rad51 HR inh: inactive; SKKanGAS inh: inactive; KCC2 mod: inactive; Ins promoter up: inactive; WT yeast gro inh: 86; Autophagy mod: inactive

How did CCOC(=O)c1ccc(N2CCN(C(C)=O)CC2)c(NC(=O)c2cccnc2)c1 do in these assays?
Rad51 HR inh: inactive; SKKanGAS inh: inactive; Ins promoter up: inactive; WT yeast gro inh: inactive; Autophagy mod: inactive

How did COc1cccc(-c2cc3nc4c(c(N5CCC6(CC5)OCCO6)n3n2)CCC4)c1 do in these assays?
Rad51 HR inh: inactive; SKKanGAS inh: inactive; KCC2 mod: inactive; Ins promoter up: inactive; WT yeast gro inh: 65; Autophagy mod: inactive

Results for Cc1cc(C)c2nc(NNC(=O)c3cc(=O)c4ccccc4o3)sc2c1 ?
SKKanGAS inh: 84.8; KCC2 mod: inactive; Ins promoter up: inactive; WT yeast gro inh: inactive; Autophagy mod: inactive

Results for S=c1[nH]nc(-c2ccccc2)n1CC1CCCO1 (stereo not drawn) ?
Rad51 HR inh: inactive; SKKanGAS inh: inactive; KCC2 mod: inactive; Ins promoter up: 3.1; WT yeast gro inh: inactive; Autophagy mod: inactive

Results for COc1ccccc1C(=O)C1CCCN(C(=O)CCn2cnnn2)C1 (stereo not drawn) ?
Rad51 HR inh: inactive; SKKanGAS inh: inactive; KCC2 mod: inactive; Ins promoter up: inactive

What do the screens show for `O=C(Oc1ccc(-c2nnco2)cc1)c1ccc(Br)o1`?
SKKanGAS inh: inactive

What do the screens show for `CSCCC(NC(=O)/C(=C\c1ccc(Cl)cc1)NC(=O)c1ccccc1)C(=O)O` (stereo not drawn)?
Rad51 HR inh: inactive; SKKanGAS inh: inactive; KCC2 mod: inactive; Ins promoter up: inactive; WT yeast gro inh: inactive; Autophagy mod: inactive

How did CCCCn1c(N)c(N(CC(C)C)C(=O)CC2CCCCC2)c(=O)[nH]c1=O do in these assays?
SKKanGAS inh: inactive

How did O=C(c1ccccc1)c1ccccc1C(=O)c1ccccc1 do in these assays?
Rad51 HR inh: inactive; SKKanGAS inh: inactive; KCC2 mod: inactive; Ins promoter up: inactive

What do the screens show for `O=C(NCCN1CCCC1)C(c1ccccc1)c1ccccc1`?
SKKanGAS inh: inactive

Results for CC(C)Oc1nc(-c2ccc(Cl)cc2)nc2ccccc12 ?
Rad51 HR inh: inactive; SKKanGAS inh: inactive; KCC2 mod: inactive; Ins promoter up: inactive

Results for CC(C)CN(C(=O)COc1ccc(-c2nnco2)cc1)C1CCS(=O)(=O)C1 (stereo not drawn) ?
SKKanGAS inh: 61

What do the screens show for `Cc1ccc2nc(/N=C(\N)NC(=O)NC3CCCCC3)nc(C)c2c1`?
Rad51 HR inh: inactive; SKKanGAS inh: 52.9; KCC2 mod: inactive; Ins promoter up: inactive

How did COc1cc(C(=O)OCC(=O)Nc2ccc(C)cc2)cc(OC)c1OC do in these assays?
SKKanGAS inh: inactive

How did COc1ccccc1N(CC(O)COc1c(C)cc(C)cc1C)S(=O)(=O)c1ccccc1 (stereo not drawn) do in these assays?
Rad51 HR inh: inactive; SKKanGAS inh: inactive; KCC2 mod: inactive; Ins promoter up: inactive; WT yeast gro inh: 61; Autophagy mod: inactive

What do the screens show for `O=C(CN1C(=O)NC2(CCCCC2)C1=O)NCC(=O)Nc1ccc(F)c(F)c1`?
SKKanGAS inh: inactive

How did N#Cc1ccc(C(=O)Nc2nc(SCc3ccc(Cl)cc3)n[nH]2)cc1 do in these assays?
Rad51 HR inh: inactive; SKKanGAS inh: 87; KCC2 mod: inactive; Ins promoter up: inactive; WT yeast gro inh: inactive; Autophagy mod: inactive

What do the screens show for `COc1ccc(OC)c(NC(=O)CCn2c(=S)[nH]c3ccccc3c2=O)c1`?
SKKanGAS inh: inactive
